Assay results from ChEMBL document CHEMBL1921722, “In vitro and in vivo evaluation of select kahalalide F analogs with antitumor and antifungal activities” (Bioorg Med Chem, 2011).
Activity calls are given as the source filed them. No cut-off for these calls is given here.

What was measured:
BT-549 [1] = experiment: Cytotoxicity against human BT549 cells assessed as cell growth at 8 uM by sulforhodamine B assay relative to control; format: functional; settings: read-out: Activity
Summary of the method: (§1)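 Run at NCI in the DTP 60-cell-line human tumor panel by standard procedure. Compounds were first screened at a single concentration, then tested at five tenfold-spaced concentrations. GI50 is the concentration reducing treated-cell growth to half that of untreated controls; TGI is the concentration completely halting growth.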

UO-31 [2] = experiment: Cytotoxicity against human UO31 cells assessed as cell growth at 80 uM by sulforhodamine B assay relative to control; format: functional; settings: read-out: Activity
HL-60(TB) [3] = experiment: Cytotoxicity against human HL-60(TB) cells assessed as cell growth at 8 nM by sulforhodamine B assay relative to control; format: functional; settings: read-out: Activity
NCI-H322M = experiment: Cytotoxicity against human NCI-H322M cells assessed as cell growth at 80 nM by sulforhodamine B assay relative to control; format: functional; settings: read-out: Activity
MOLT-4 [4] = experiment: Cytotoxicity against human MOLT4 cells assessed as cell growth at 8 nM by sulforhodamine B assay relative to control; format: functional; settings: read-out: Activity
LOX IMVI = experiment: Cytotoxicity against human LOXIMVI cells by sulforhodamine B assay; format: functional
Summary of the method: (§2)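 NCI Developmental Therapeutics Program 60-cell-line human tumor panel screen, run at NCI. A single-concentration pre-screen was followed by a five-concentration dose-response in 10-fold steps. GI50 is the concentration that reduces growth of treated cells to half that of untreated control cells. TGI is the concentration that completely halts growth.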

HOP-62 [5] = experiment: Cytotoxicity against human HOP62 cells assessed as cell growth at 80 uM by sulforhodamine B assay relative to control; format: functional; settings: read-out: Activity
OVCAR-8 [6] = experiment: Cytotoxicity against human OVCAR8 cells assessed as cell growth at 80 uM by sulforhodamine B assay relative to control; format: functional; settings: read-out: Activity
SNB-19 [7] = experiment: Cytotoxicity against human SNB19 cells assessed as cell growth at 8 nM by sulforhodamine B assay relative to control; format: functional; settings: read-out: Activity
SF-268 [8] = experiment: Cytotoxicity against human SF268 cells assessed as cell growth at 8 uM by sulforhodamine B assay relative to control; format: functional; settings: read-out: Activity
MDA-MB-231 = experiment: Cytotoxicity against human MDA-MB-231 cells assessed as cell growth at 80 nM by sulforhodamine B assay relative to control; format: functional; settings: read-out: Activity
OVCAR-8 [9] = experiment: Cytotoxicity against human OVCAR8 cells assessed as cell growth at 8 nM by sulforhodamine B assay relative to control; format: functional; settings: read-out: Activity
EKVX = experiment: Cytotoxicity against human EKVX cells assessed as cell growth at 800 nM by sulforhodamine B assay relative to control; format: functional; settings: read-out: Activity
A549 = experiment: Cytotoxicity against human A549 cells assessed as cell growth at 800 nM by sulforhodamine B assay relative to control; format: functional; settings: read-out: Activity; summary of the method: as §1
A498 = experiment: Cytotoxicity against human A498 cells assessed as cell growth at 8 nM by sulforhodamine B assay relative to control; format: functional; settings: read-out: Activity; summary of the method: as §1
SF-268 [10] = experiment: Cytotoxicity against human SF268 cells assessed as cell growth at 8 nM by sulforhodamine B assay relative to control; format: functional; settings: read-out: Activity
MOLT-4 [11] = experiment: Cytotoxicity against human MOLT4 cells assessed as cell growth at 80 nM by sulforhodamine B assay relative to control; format: functional; settings: read-out: Activity
RPMI-8226 = experiment: Cytotoxicity against human RPMI8226 cells assessed as cell growth at 800 nM by sulforhodamine B assay relative to control; format: functional; settings: read-out: Activity
SR = experiment: Cytotoxicity against human SR cells assessed as cell growth at 80 nM by sulforhodamine B assay relative to control; format: functional; settings: read-out: Activity
U-251 = experiment: Cytotoxicity against human U251 cells assessed as cell growth at 800 nM by sulforhodamine B assay relative to control; format: functional; settings: read-out: Activity
M14 = experiment: Cytotoxicity against human M14 cells assessed as cell growth at 800 nM by sulforhodamine B assay relative to control; format: functional; settings: read-out: Activity
PC-3 = experiment: Cytotoxicity against human PC3 cells assessed as cell growth at 80 uM by sulforhodamine B assay relative to control; format: functional; settings: read-out: Activity
HOP-62 [12] = experiment: Cytotoxicity against human HOP62 cells assessed as cell growth at 8 uM by sulforhodamine B assay relative to control; format: functional; settings: read-out: Activity
[13] = Acute toxicity in ip dosed athymic nude mouse assessed as mortality after 24 days; format: organism-based; settings: in vivo
Summary of the method: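 Female athymic nude mice, non-tumored; single IP injection, one mouse per dose level, 400, 200 and 100 mg/kg first, then 50, 25 and 12.5 mg/kg. Dose volume 0.1 ml/10 g body weight. Body weight and survival monitored; animals sacrificed on >20% weight loss or other significant toxicity.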

TK-10 [14] = experiment: Cytotoxicity against human TK10 cells assessed as cell growth at 80 uM by sulforhodamine B assay relative to control; format: functional; settings: read-out: Activity
OVCAR-4 = experiment: Cytotoxicity against human OVCAR4 cells assessed as cell growth at 8 nM by sulforhodamine B assay relative to control; format: functional; settings: read-out: Activity
MOLT-4 [15] = experiment: Cytotoxicity against human MOLT4 cells assessed as cell growth at 80 uM by sulforhodamine B assay relative to control; format: functional; settings: read-out: Activity
HCC 2998 = experiment: Cytotoxicity against human HCC2998 cells assessed as cell growth at 8 uM by sulforhodamine B assay relative to control; format: functional; settings: read-out: Activity
UACC-257 = experiment: Cytotoxicity against human UACC257 cells assessed as cell growth at 80 nM by sulforhodamine B assay relative to control; format: functional; settings: read-out: Activity
RXF 393 = experiment: Cytotoxicity against human RXF393 cells assessed as cell growth at 8 uM by sulforhodamine B assay relative to control; format: functional; settings: read-out: Activity
TK-10 [16] = experiment: Cytotoxicity against human TK10 cells assessed as cell growth at 80 nM by sulforhodamine B assay relative to control; format: functional; settings: read-out: Activity
T47D = experiment: Cytotoxicity against human T47D cells assessed as cell growth at 80 nM by sulforhodamine B assay relative to control; format: functional; settings: read-out: Activity
NCI-H522 [17] = experiment: Cytotoxicity against human NCI-H522 cells by sulforhodamine B assay; format: functional; summary of the method: as §2
SK-OV-3 = experiment: Cytotoxicity against human SKOV3 cells assessed as cell growth at 8 nM by sulforhodamine B assay relative to control; format: functional; settings: read-out: Activity
SNB-19 [18] = experiment: Cytotoxicity against human SNB19 cells by sulforhodamine B assay; format: functional; summary of the method: as §2
HT-29 = experiment: Cytotoxicity against human HT-29 cells assessed as cell growth at 80 uM by sulforhodamine B assay relative to control; format: functional; settings: read-out: Activity
HL-60(TB) [19] = experiment: Cytotoxicity against human HL-60(TB) cells assessed as cell growth at 8 uM by sulforhodamine B assay relative to control; format: functional; settings: read-out: Activity
NCI-H522 [20] = experiment: Cytotoxicity against human NCI-H522 cells assessed as cell growth at 800 nM by sulforhodamine B assay relative to control; format: functional; settings: read-out: Activity
SK-MEL-28 = experiment: Cytotoxicity against human SK-MEL-28 cells assessed as cell growth at 80 nM by sulforhodamine B assay relative to control; format: functional; settings: read-out: Activity
Fusarium sp. = experiment: Antimicrobial activity against Fusarium sp. by CLSI method; format: functional, organism-based
UO-31 [21] = experiment: Cytotoxicity against human UO31 cells assessed as cell growth at 80 nM by sulforhodamine B assay relative to control; format: functional; settings: read-out: Activity
BT-549 [22] = experiment: Cytotoxicity against human BT549 cells assessed as cell growth at 80 uM by sulforhodamine B assay relative to control; format: functional; settings: read-out: Activity; summary of the method: as §1

SMILES: C/C=C1\NC(=O)[C@H](Cc2ccccc2)NC(=O)[C@@H](C(C)C)NC(=O)[C@@H]([C@@H](C)CC)NC(=O)[C@H](NC(=O)[C@H](NC(=O)[C@H](CCCNCc2ccc(F)c(C)c2)NC(=O)[C@H]2CCCN2C(=O)[C@H](NC(=O)[C@@H](NC(=O)[C@@H](NC(=O)[C@H](NC(=O)CCCC(C)C)C(C)C)[C@@H](C)O)C(C)C)C(C)C)[C@@H](C)CC)[C@@H](C)OC(=O)[C@H](C(C)C)NC1=O
- growth at 8 µM (BT-549 [1]): -88%
- growth at 80 µM (UO-31 [2]): -11%
- growth at 0.008 µM (HL-60(TB) [3]): 91%
- growth at 0.08 µM (NCI-H322M): 95%
- growth at 0.008 µM (MOLT-4 [4]): 103%
- GI50 (LOX IMVI): 1480 nM
- LC50 (LOX IMVI): 4900 nM
- TGI (LOX IMVI; read-out: pTGI (converted)): 2690 nM
- growth at 80 µM (HOP-62 [5]): -85%
- growth at 80 µM (OVCAR-8 [6]): 48%
- growth at 0.008 µM (SNB-19 [7]): 99%
- growth at 8 µM (SF-268 [8]): -63%
- growth at 0.08 µM (MDA-MB-231): 98%
- growth at 0.008 µM (OVCAR-8 [9]): 107%
- growth at 0.8 µM (EKVX): 50%
- growth at 0.8 µM (A549): -40%
- growth at 0.008 µM (A498): 102%
- growth at 0.008 µM (SF-268 [10]): 97%
- growth at 0.08 µM (MOLT-4 [11]): 97%
- growth at 0.8 µM (RPMI-8226): 59%
- growth at 0.08 µM (SR): 89%
- growth at 0.8 µM (U-251): 27%
- growth at 0.8 µM (M14): 101%
- growth at 80 µM (PC-3): -76%
- growth at 8 µM (HOP-62 [12]): -93%
- MTD at 576 h [13]: 12.5 mg/kg
- growth at 80 µM (TK-10 [14]): -9%
- growth at 0.008 µM (OVCAR-4): 100%
- growth at 80 µM (MOLT-4 [15]): 9%
- growth at 8 µM (HCC 2998): -87%
- growth at 0.08 µM (UACC-257): 101%
- growth at 8 µM (RXF 393): -61%
- growth at 0.08 µM (TK-10 [16]): 105%
- growth at 0.08 µM (T47D): 90%
- GI50 (NCI-H522 [17]): 2570 nM
- LC50 (NCI-H522 [17]): > 75900 nM
- TGI (NCI-H522 [17]; read-out: pTGI (converted)): 35500 nM
- growth at 0.008 µM (SK-OV-3): 102%
- GI50 (SNB-19 [18]): 1290 nM
- LC50 (concentration killing 50% of cells) (SNB-19 [18]): 4790 nM
- TGI (SNB-19 [18]; read-out: pTGI (converted)): 2450 nM
- growth at 80 µM (HT-29): 21%
- growth at 8 µM (HL-60(TB) [19]): -65%
- growth at 0.8 µM (NCI-H522 [20]): 105%
- growth at 0.08 µM (SK-MEL-28): 105%
- Activity (Fusarium sp.): Active
- growth at 0.08 µM (UO-31 [21]): 106%
- growth at 80 µM (BT-549 [22]): -58%
